In ChEMBL document CHEMBL5058577, “EUbOPEN Chemogenomics Library 2 (Multiplex)” (2022):

Test system: U2OS
Experiment: Multiplex assay against U2OS
Assay type: toxicity, cell-based
Conditions: human
Procedure, shortened: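 Live cells were stained at seeding with Hoechst33342, BioTracker Green Microtubule Cytoskeleton Dye, MitoTracker Red and Annexin V Alexa Fluor 680, then imaged on a CQ1 microscope at 37°C and 5% CO2 after compound addition. CellPathfinder machine-learning gating split cells into Hoechst high-intensity objects or normal cells. Normal cells were split into healthy, pyknosed or fragmented nuclei, and pyknosed cells into mitotic or apoptotic. Tubulin, mitochondrial-mass and membrane-permeability phenotypes are per cents of healthy-nucleus cells.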

[1] = 12 h, 1 µM, compound concentration 1 uM, replicate 1
[2] = 12 h, 1 µM, compound concentration 1 uM, replicate 2
[3] = 12 h, 10 µM, compound concentration 10 uM, replicate 1
[4] = 12 h, 10 µM, compound concentration 10 uM, replicate 2
[5] = 24 h, 1 µM, compound concentration 1 uM, replicate 1
[6] = 24 h, 1 µM, compound concentration 1 uM, replicate 2
[7] = 24 h, 10 µM, compound concentration 10 uM, replicate 1
[8] = 24 h, 10 µM, compound concentration 10 uM, replicate 2
[9] = 48 h, 1 µM, compound concentration 1 uM, replicate 1
[10] = 48 h, 1 µM, compound concentration 1 uM, replicate 2
[11] = 48 h, 10 µM, compound concentration 10 uM, replicate 1
[12] = 48 h, 10 µM, compound concentration 10 uM, replicate 2

With `COc1c(C)cc(NC(=O)c2nn(Cc3ccc(F)cc3)c3c2CN(C(=O)c2ccc[nH]2)C[C@]3(C)C(N)=O)cc1C` as the compound, how does the “Population Apoptotic (%)” value [1] read?
Its value is 65%.

And the “Population Fragmented Nuclei (%)” value [1]?
The value was 22%.

And the “Population Healthy Nuclei (%)” value [1]?
Its value is 65%.

And the “Population Hoechst High Intensity Objects (%)” value [1]?
Its value is 2%.

And the “Population Membrane Permeable-Phenotype (%)” value [1]?
The value was 8%.

And the “Population Mitochondria Different-Phenotype (%)” value [1]?
The value was 3%.

And the “Population Mitotic Cells (%)” value [1]?
The value was 34%.

And the “Population Normal (%)” value [1]?
Its value is 97%.

And the “Population Pyknosed Nuclei (%)” value [1]?
The value was 12%.

And the “Population Tubulin-Different-Phenotype (%)” value [1]?
Its value is 5%.

What about the “Total Cell Count” value [1] of the same compound?
Its value is 247.

What about the “Population Apoptotic (%)” value [2] of the same compound?
The value was 83%.

And the “Population Fragmented Nuclei (%)” value [2]?
The value was 21%.

What about the “Population Healthy Nuclei (%)” value [2] of the same compound?
The value was 72%.

And the “Population Mitochondria Different-Phenotype (%)” value [2]?
Its value is 12%.

And the “Population Mitotic Cells (%)” value [2]?
The value was 16%.

What about the “Population Pyknosed Nuclei (%)” value [2] of the same compound?
The value was 6%.

And the “Population Tubulin-Different-Phenotype (%)” value [2]?
Its value is 9%.

And the “Total Cell Count” value [2]?
The value was 102.

And the “Population Apoptotic (%)” value [3]?
Its value is 33%.

What about the “Population Fragmented Nuclei (%)” value [3] of the same compound?
The value was 26%.

What about the “Population Healthy Nuclei (%)” value [3] of the same compound?
Its value is 43%.

And the “Population Hoechst High Intensity Objects (%)” value [3]?
The value was 9%.

What about the “Population Membrane Permeable-Phenotype (%)” value [3] of the same compound?
The value was 77%.

And the “Population Mitochondria Different-Phenotype (%)” value [3]?
Its value is 90%.

And the “Population Mitotic Cells (%)” value [3]?
Its value is 66%.

What about the “Population Normal (%)” value [3] of the same compound?
The value was 90%.

What about the “Population Pyknosed Nuclei (%)” value [3] of the same compound?
Its value is 29%.

And the “Population Tubulin-Different-Phenotype (%)” value [3]?
Its value is 95%.

What about the “Total Cell Count” value [3] of the same compound?
The value was 223.

What about the “Population Apoptotic (%)” value [4] of the same compound?
Its value is 60%.

And the “Population Fragmented Nuclei (%)” value [4]?
The value was 11%.

What about the “Population Healthy Nuclei (%)” value [4] of the same compound?
The value was 66%.

What about the “Population Hoechst High Intensity Objects (%)” value [4] of the same compound?
The value was 8%.

And the “Population Membrane Permeable-Phenotype (%)” value [4]?
The value was 54%.

And the “Population Mitochondria Different-Phenotype (%)” value [4]?
The value was 97%.

What about the “Population Mitotic Cells (%)” value [4] of the same compound?
The value was 39%.

And the “Population Normal (%)” value [4]?
The value was 91%.

And the “Population Pyknosed Nuclei (%)” value [4]?
The value was 21%.

And the “Population Tubulin-Different-Phenotype (%)” value [4]?
The value was 100%.

And the “Total Cell Count” value [4]?
Its value is 119.

And the “Population Apoptotic (%)” value [5]?
The value was 67%.

And the “Population Fragmented Nuclei (%)” value [5]?
The value was 16%.

And the “Population Healthy Nuclei (%)” value [5]?
The value was 71%.

What about the “Population Hoechst High Intensity Objects (%)” value [5] of the same compound?
Its value is 5%.

And the “Population Membrane Permeable-Phenotype (%)” value [5]?
The value was 8%.

And the “Population Mitochondria Different-Phenotype (%)” value [5]?
Its value is 6%.

And the “Population Mitotic Cells (%)” value [5]?
The value was 32%.

What about the “Population Normal (%)” value [5] of the same compound?
The value was 94%.

And the “Population Pyknosed Nuclei (%)” value [5]?
The value was 12%.

And the “Population Tubulin-Different-Phenotype (%)” value [5]?
The value was 7%.

What about the “Total Cell Count” value [5] of the same compound?
Its value is 265.

And the “Population Apoptotic (%)” value [6]?
The value was 61%.

What about the “Population Fragmented Nuclei (%)” value [6] of the same compound?
The value was 17%.

And the “Population Healthy Nuclei (%)” value [6]?
The value was 70%.

What about the “Population Hoechst High Intensity Objects (%)” value [6] of the same compound?
Its value is 0%.

What about the “Population Membrane Permeable-Phenotype (%)” value [6] of the same compound?
The value was 7%.

And the “Population Mitochondria Different-Phenotype (%)” value [6]?
Its value is 2%.

And the “Population Mitotic Cells (%)” value [6]?
The value was 38%.

What about the “Population Normal (%)” value [6] of the same compound?
The value was 99%.

What about the “Population Pyknosed Nuclei (%)” value [6] of the same compound?
Its value is 11%.

What about the “Population Tubulin-Different-Phenotype (%)” value [6] of the same compound?
Its value is 6%.

And the “Total Cell Count” value [6]?
The value was 111.

And the “Population Apoptotic (%)” value [7]?
Its value is 66%.

And the “Population Fragmented Nuclei (%)” value [7]?
Its value is 26%.

And the “Population Healthy Nuclei (%)” value [7]?
Its value is 41%.

And the “Population Hoechst High Intensity Objects (%)” value [7]?
Its value is 12%.

And the “Population Membrane Permeable-Phenotype (%)” value [7]?
Its value is 46%.

And the “Population Mitochondria Different-Phenotype (%)” value [7]?
The value was 92%.

And the “Population Mitotic Cells (%)” value [7]?
Its value is 33%.

What about the “Population Normal (%)” value [7] of the same compound?
The value was 87%.

What about the “Population Pyknosed Nuclei (%)” value [7] of the same compound?
Its value is 31%.

What about the “Population Tubulin-Different-Phenotype (%)” value [7] of the same compound?
Its value is 94%.

And the “Total Cell Count” value [7]?
Its value is 216.

And the “Population Apoptotic (%)” value [8]?
Its value is 65%.

And the “Population Fragmented Nuclei (%)” value [8]?
The value was 13%.

What about the “Population Healthy Nuclei (%)” value [8] of the same compound?
Its value is 53%.

What about the “Population Hoechst High Intensity Objects (%)” value [8] of the same compound?
The value was 7%.

What about the “Population Membrane Permeable-Phenotype (%)” value [8] of the same compound?
The value was 49%.

What about the “Population Mitochondria Different-Phenotype (%)” value [8] of the same compound?
The value was 91%.

And the “Population Mitotic Cells (%)” value [8]?
Its value is 34%.

And the “Population Normal (%)” value [8]?
Its value is 92%.

What about the “Population Pyknosed Nuclei (%)” value [8] of the same compound?
Its value is 33%.

What about the “Population Tubulin-Different-Phenotype (%)” value [8] of the same compound?
The value was 91%.

What about the “Total Cell Count” value [8] of the same compound?
Its value is 123.

What about the “Population Apoptotic (%)” value [9] of the same compound?
Its value is 79%.

What about the “Population Fragmented Nuclei (%)” value [9] of the same compound?
Its value is 18%.

What about the “Population Healthy Nuclei (%)” value [9] of the same compound?
The value was 68%.

And the “Population Hoechst High Intensity Objects (%)” value [9]?
The value was 2%.

And the “Population Membrane Permeable-Phenotype (%)” value [9]?
The value was 4%.

What about the “Population Mitochondria Different-Phenotype (%)” value [9] of the same compound?
The value was 3%.

And the “Population Mitotic Cells (%)” value [9]?
Its value is 20%.

What about the “Population Normal (%)” value [9] of the same compound?
Its value is 97%.

And the “Population Pyknosed Nuclei (%)” value [9]?
Its value is 13%.

What about the “Population Tubulin-Different-Phenotype (%)” value [9] of the same compound?
Its value is 2%.

And the “Total Cell Count” value [9]?
The value was 365.

What about the “Population Apoptotic (%)” value [10] of the same compound?
Its value is 84%.

What about the “Population Fragmented Nuclei (%)” value [10] of the same compound?
The value was 15%.

What about the “Population Healthy Nuclei (%)” value [10] of the same compound?
The value was 70%.

What about the “Population Hoechst High Intensity Objects (%)” value [10] of the same compound?
The value was 5%.

What about the “Population Membrane Permeable-Phenotype (%)” value [10] of the same compound?
The value was 9%.

And the “Population Mitochondria Different-Phenotype (%)” value [10]?
Its value is 4%.

And the “Population Mitotic Cells (%)” value [10]?
Its value is 15%.

And the “Population Normal (%)” value [10]?
Its value is 94%.

And the “Population Tubulin-Different-Phenotype (%)” value [10]?
Its value is 5%.

And the “Total Cell Count” value [10]?
The value was 152.

What about the “Population Apoptotic (%)” value [11] of the same compound?
Its value is 84%.

And the “Population Fragmented Nuclei (%)” value [11]?
Its value is 31%.

And the “Population Healthy Nuclei (%)” value [11]?
Its value is 24%.

And the “Population Hoechst High Intensity Objects (%)” value [11]?
The value was 17%.

What about the “Population Membrane Permeable-Phenotype (%)” value [11] of the same compound?
The value was 69%.

What about the “Population Mitochondria Different-Phenotype (%)” value [11] of the same compound?
The value was 85%.

And the “Population Mitotic Cells (%)” value [11]?
Its value is 15%.

What about the “Population Normal (%)” value [11] of the same compound?
The value was 82%.

And the “Population Pyknosed Nuclei (%)” value [11]?
The value was 44%.

What about the “Population Tubulin-Different-Phenotype (%)” value [11] of the same compound?
Its value is 90%.

What about the “Total Cell Count” value [11] of the same compound?
The value was 212.

What about the “Population Apoptotic (%)” value [12] of the same compound?
Its value is 87%.

What about the “Population Fragmented Nuclei (%)” value [12] of the same compound?
Its value is 22%.

And the “Population Healthy Nuclei (%)” value [12]?
Its value is 47%.

What about the “Population Hoechst High Intensity Objects (%)” value [12] of the same compound?
The value was 9%.

What about the “Population Membrane Permeable-Phenotype (%)” value [12] of the same compound?
Its value is 50%.

And the “Population Mitochondria Different-Phenotype (%)” value [12]?
The value was 81%.

And the “Population Mitotic Cells (%)” value [12]?
Its value is 12%.

What about the “Population Normal (%)” value [12] of the same compound?
Its value is 90%.

What about the “Population Pyknosed Nuclei (%)” value [12] of the same compound?
Its value is 29%.

And the “Population Tubulin-Different-Phenotype (%)” value [12]?
Its value is 80%.

And the “Total Cell Count” value [12]?
The value was 150.
